Measurements as given in article PMC9322249 (Journal of Food and Drug Analysis, 2017).

How the values were obtained:
[1] = ABTS radical cation bleaching assay; conditions: TEAC units; X = EO or compound
Outline: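 ABTS radical cation (ABTS•+) bleaching by essential oils and their individual components, run in triplicate by a published method. Results are given as mean ± SD, compared by ANOVA with Tukey's HSD (p < 0.05).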

[2] = Thiobarbituric acid reactive substances; conditions: for TBARS: BHTE units, X = EO or compound
Outline: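 TBARS formation by oxidation measured in soybean lecithin homogenate as lipid-rich medium, by a published method, in triplicate. Values are expressed as μmol BHTE/mL EO, mean ± SD, with ANOVA/Tukey's HSD (p < 0.05).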

Reducing power = conditions: AAE units; X = EO or compound
Outline: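 Reduction of potassium ferricyanide by the oils and individual components, by a published method, in triplicate. Results are reported as ascorbic acid equivalents per volume of EO, mean ± SD, with ANOVA/Tukey's HSD (p < 0.05).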

Chelating power = conditions: for ChP: EDTAE units, X = EO or compound
Outline: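 Ferrous ion chelation by essential oils and their major components, by a published method, in triplicate. Results are expressed as EDTA equivalents per volume of EO, mean ± SD, with ANOVA/Tukey's HSD (p < 0.05).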

[3] = DPPH radical scavenging capacity; conditions: TEAC units; X = EO or compound
Outline: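 DPPH radical scavenging by essential oils and individual components, by a published method, in triplicate. Values are expressed as μmol TE/mL EO and given as mean ± SD, with ANOVA/Tukey's HSD at p < 0.05.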

[4] = Oxygen radical absorption capacity; conditions: TEAC units; X = EO or compound
Outline: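 Peroxyl radical (ROO) scavenging by the oils and individual components, following a published ORAC method, in triplicate. Data are mean ± SD, with significance by ANOVA/Tukey's HSD (p < 0.05).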

[5] = biological target: T1, lipoxygenase (LOX) (linoleate:oxygen oxidoreductase, EC 1.13.11.12) (Glycine max, UniProt P08170); test: Lipoxygenase; assay type: biochemical, Glycine max (soybean); conditions: soybean LOX, linoleic acid substrate, 25 °C; mean ± SD
T1 sequence (P08170 1-839): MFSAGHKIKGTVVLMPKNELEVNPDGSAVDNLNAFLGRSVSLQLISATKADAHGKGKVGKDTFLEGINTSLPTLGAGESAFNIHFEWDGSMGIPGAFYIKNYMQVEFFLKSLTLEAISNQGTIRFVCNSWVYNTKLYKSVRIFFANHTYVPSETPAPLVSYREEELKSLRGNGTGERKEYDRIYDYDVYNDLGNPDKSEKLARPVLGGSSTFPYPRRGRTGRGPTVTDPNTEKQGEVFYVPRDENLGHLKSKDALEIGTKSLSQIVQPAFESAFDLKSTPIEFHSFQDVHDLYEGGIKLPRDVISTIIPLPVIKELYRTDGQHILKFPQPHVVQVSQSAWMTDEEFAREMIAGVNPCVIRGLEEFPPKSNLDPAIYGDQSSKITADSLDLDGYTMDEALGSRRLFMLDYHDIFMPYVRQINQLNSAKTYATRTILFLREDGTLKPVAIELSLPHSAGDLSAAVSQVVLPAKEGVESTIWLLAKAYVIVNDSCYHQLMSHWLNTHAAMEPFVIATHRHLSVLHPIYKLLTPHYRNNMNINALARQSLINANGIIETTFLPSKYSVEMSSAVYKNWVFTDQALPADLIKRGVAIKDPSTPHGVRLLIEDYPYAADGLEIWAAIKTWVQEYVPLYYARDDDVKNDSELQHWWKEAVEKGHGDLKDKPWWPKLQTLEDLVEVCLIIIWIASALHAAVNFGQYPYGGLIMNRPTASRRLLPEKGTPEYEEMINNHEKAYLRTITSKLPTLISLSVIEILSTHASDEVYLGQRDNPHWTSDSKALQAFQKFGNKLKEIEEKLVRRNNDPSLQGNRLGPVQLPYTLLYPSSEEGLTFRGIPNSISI

LOX inhibitory activity, IC50 of main commercially available compounds [5]	Structure (SMILES)	ABTS [1]	TBARS [2]	RdP (Reducing power)	ChP (Chelating power)	DPPH [3]	ORAC [4]	Chelating power (ChP), result in words (Chelating power)	TBARS antioxidant activity, result in words [2]
	CC12CCC(CC1)C(C)(C)O2 [1,8-Cineole]	0.2 ± 0.0 μmol TE/mL X	N/D (Activity lower than 0.05 units at a maximum assay concentration of 100 mM)	N/D (Activity lower than 0.05 units at a maximum assay concentration of 100 mM)	6.7 ± 0.4 μmol EDTAE/mL X	N/D (Activity lower than 0.05 units at a maximum assay concentration of 100 mM)	N/D (Activity lower than 0.05 units at a maximum assay concentration of 100 mM)		
	CC1(C)C2CCC1(C)C(O)C2 (centres unmarked) [Borneol]	N/D (Activity lower than 0.05 units at a maximum assay concentration of 100 mM)	N/D (Activity lower than 0.05 units at a maximum assay concentration of 100 mM)	N/D (Activity lower than 0.05 units at a maximum assay concentration of 100 mM)	N/D (Activity lower than 0.05 units at a maximum assay concentration of 100 mM)	N/D (Activity lower than 0.05 units at a maximum assay concentration of 100 mM)	N/D (Activity lower than 0.05 units at a maximum assay concentration of 100 mM)		
	C=C1C2CCC(C2)C1(C)C (centres unmarked) [Camphene]	0.8 ± 0.0 μmol TE/mL X	N/D (Activity lower than 0.05 units at a maximum assay concentration of 100 mM)	3238.9 ± 157.4 μmol AAE/L X	9.9 ± 0.7 μmol EDTAE/mL X	N/D (Activity lower than 0.05 units at a maximum assay concentration of 100 mM)	N/D (Activity lower than 0.05 units at a maximum assay concentration of 100 mM)		
	Cc1ccc(C(C)C)cc1O [Carvacrol]	7804.4 ± 268.1 μmol TE/mL X	600.7 ± 102.2 μmol BHTE/mL X	3239.6 ± 143.0 μmol AAE/L X	N/D (Activity lower than 0.05 units at a maximum assay concentration of 100 mM)	34.9 ± 2.5 μmol TE/mL X	2.8 ± 0.1 μmol TE/μL X		
	C=CC(=C)CCC=C(C)C [Myrcene]	N/D (Activity lower than 0.05 units at a maximum assay concentration of 100 mM)	N/D (Activity lower than 0.05 units at a maximum assay concentration of 100 mM)	N/D (Activity lower than 0.05 units at a maximum assay concentration of 100 mM)	14.4 ± 1.0 μmol EDTAE/mL X	N/D (Activity lower than 0.05 units at a maximum assay concentration of 100 mM)	N/D (Activity lower than 0.05 units at a maximum assay concentration of 100 mM)		
	CC(C)C12CCC(C)(O)C1C2 (centres unmarked) [Sabinene hydrate]	3.2 ± 0.2 μmol TE/mL X	97.2 ± 4.2 μmol BHTE/mL X	N/D (Activity lower than 0.05 units at a maximum assay concentration of 100 mM)	44.9 ± 3.7 μmol EDTAE/mL X	N/D (Activity lower than 0.05 units at a maximum assay concentration of 100 mM)	0.3 ± 0.0 μmol TE/μL X		
	CC1=CCC(O)(C(C)C)CC1 (centres unmarked) [Terpinen-4-ol]	1.8 ± 0.1 μmol TE/mL X	50.2 ± 10.6 μmol BHTE/mL X	N/D (Activity lower than 0.05 units at a maximum assay concentration of 100 mM)	10.3 ± 0.7 μmol EDTAE/mL X	0.3 ± 0.0 μmol TE/mL X	2.2 ± 0.1 μmol TE/μL X		
75 ± 3 μL (Compound)/L	CC(=O)OC1CC2CCC1(C)C2(C)C (centres unmarked) [bornyl acetate]	N/D (Activity lower than 0.05 units at a maximum assay concentration of 100 mM)	N/D (Activity lower than 0.05 units at a maximum assay concentration of 100 mM)	N/D (Activity lower than 0.05 units at a maximum assay concentration of 100 mM)	0.1 ± 0.0 μmol EDTAE/mL X	N/D (Activity lower than 0.05 units at a maximum assay concentration of 100 mM)	N/D (Activity lower than 0.05 units at a maximum assay concentration of 100 mM)		
422 ± 13 μL (Compound)/L	CC12CCC(CC1=O)C2(C)C (centres unmarked) [camphor]	N/D (Activity lower than 0.05 units at a maximum assay concentration of 100 mM)	N/D (Activity lower than 0.05 units at a maximum assay concentration of 100 mM)	N/D (Activity lower than 0.05 units at a maximum assay concentration of 100 mM)	N/D (Activity lower than 0.05 units at a maximum assay concentration of 100 mM)	N/D (Activity lower than 0.05 units at a maximum assay concentration of 100 mM)	N/D (Activity lower than 0.05 units at a maximum assay concentration of 100 mM)		
	C=CC(C)(CCC=C(C)C)OC(C)=O (centres unmarked) [linalyl acetate]	0.3 ± 0.0 μmol TE/mL X	19.6 ± 0.6 μmol BHTE/mL X	N/D (Activity lower than 0.05 units at a maximum assay concentration of 100 mM)	125.7 ± 9.4 μmol EDTAE/mL X	N/D (Activity lower than 0.05 units at a maximum assay concentration of 100 mM)	1.0 ± 0.1 μmol TE/μL X	high ChP	
	CC1=CCC2CC1C2(C)C (stereo not drawn) [α-Pinene]	N/D (Activity lower than 0.05 units at a maximum assay concentration of 100 mM)	16.3 ± 0.5 μmol BHTE/mL X	N/D (Activity lower than 0.05 units at a maximum assay concentration of 100 mM)	104.8 ± 7.0 μmol EDTAE/mL X	0.1 ± 0.0 μmol TE/mL X	0.2 ± 0.0 μmol TE/μL X		
	CC1=CC[C@@H](C(C)(C)O)CC1 [α-Terpineol]	1.1 ± 0.1 μmol TE/mL X	15.6 ± 0.5 μmol BHTE/mL X	N/D (Activity lower than 0.05 units at a maximum assay concentration of 100 mM)	29.9 ± 1.9 μmol EDTAE/mL X	N/D (Activity lower than 0.05 units at a maximum assay concentration of 100 mM)	1.9 ± 0.1 μmol TE/μL X		
	CC1=CC=C(C(C)C)CC1 [α-terpinene]	24.6 ± 1.2 μmol TE/mL X	N/D (Activity lower than 0.05 units at a maximum assay concentration of 100 mM)	11,531.4 ± 637.1 μmol AAE/L X	385.6 ± 29.0 μmol EDTAE/mL X	1.7 ± 0.1 μmol TE/mL X	0.4 ± 0.0 μmol TE/μL X	high chelating activity	
	C=C1CC/C=C(\C)CC[C@@H]2[C@@H]1CC2(C)C [β-Caryophyllene]	N/D (Activity lower than 0.05 units at a maximum assay concentration of 100 mM)	76.5 ± 3.4 μmol BHTE/mL X	N/D (Activity lower than 0.05 units at a maximum assay concentration of 100 mM)	31.6 ± 2.2 μmol EDTAE/mL X	N/D (Activity lower than 0.05 units at a maximum assay concentration of 100 mM)	1.7 ± 0.1 μmol TE/μL X		
	C=C1CCC2CC1C2(C)C (stereo not drawn) [β-Pinene]	0.7 ± 0.0 μmol TE/mL X	28.9 ± 1.9 μmol BHTE/mL X	N/D (Activity lower than 0.05 units at a maximum assay concentration of 100 mM)	11.7 ± 0.7 μmol EDTAE/mL X	0.1 ± 0.0 μmol TE/mL X	N/D (Activity lower than 0.05 units at a maximum assay concentration of 100 mM)		
	CC1=CCC(C(C)C)=CC1 [γ-terpinene]	15.6 ± 0.7 μmol TE/mL X	273.2 ± 24.4 μmol BHTE/mL X	1990.6 ± 160.2 μmol AAE/L X	2.0 ± 0.1 μmol EDTAE/mL X	2.1 ± 0.1 μmol TE/mL X	1.1 ± 0.1 μmol TE/μL X		strong TBARS antioxidant activity
